The target of assay [1] is Mu-type opioid receptor (Rattus norvegicus) (UniProt P33535). Kind of assay: Displacement of [3H]DAMGO from mu opioid receptor in rat brain measured total binding per mg of protein at 5 uM. It is filed as tissue-based. A general note: In a radioligand displacement assay an active substance lowers the binding of a labelled ligand.
The target of assay [2] is Kappa-type opioid receptor (Homo sapiens) (UniProt P41145). Description: Displacement of [3H]dynorphin from human kappa opioid receptor expressed in C6 giloma cells measured total binding per mg of protein at 5 uM. It counts as cell-based. A digest of the protocol:
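Membranes from C6 glioma cells stably transfected with human KOR (G418 selected), harvested in PBS, homogenized in 50 mM Tris–HCl pH 7.4 and spun at 30,000g. Nonspecific binding defined with 10 µM U50488H. Read by filtration and counting.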

The species entered for assay [3] is Rattus norvegicus. Kind of assay: Induction of ERK phosphorylation in rat primary astrocyte at 40 uM after 10 mins. A digest of the protocol:
(§1)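 Primary astrocytes from neocortex of newborn rat pups (<24 h), grown 10 days, then serum-starved 48 h. Treated 10 min at 40 µM; antagonists added 1 h before stimulation. pERK1/2 measured by western blot, 40 µg protein/lane, 10% SDS-PAGE, anti-p-ERK at 1:1000. Mean ± SEM of at least 3 blots, compared with untreated control.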

In assay [4] the test system is Mus musculus. Kind of assay: Inhibition of naloxone-induced stereotype jumping in morphine treated mouse at 20 mg/kg, iv for 6 days. It counts as functional, organism-based. Also on record: dose 20 mg/kg.
The subject of assay [5] is Mus musculus. Description: Inhibition of naloxone-induced weight loss in mouse at 20 mg/kg, iv for 6 days. It counts as functional, organism-based. More on the design: dose 20 mg/kg.
The species entered for assay [6] is Rattus norvegicus. Description: Induction of ERK phosphorylation in rat primary astrocyte at 40 uM after 10 mins in presence of naloxone. A digest of the protocol:
as §1

Calls of active or inactive are those of the source. No cut-off for these calls is given here.

This note sets out measurements from ChEMBL document CHEMBL1152513, “Synthesis and characterizations of novel quinoline derivatives having mixed ligand activities at the kappa and mu receptors: Potential therapeutic efficacy against morphine dependence” (Bioorg Med Chem, 2009).

Mu-type opioid receptor (Rattus norvegicus), sequence (P33535 whole entry): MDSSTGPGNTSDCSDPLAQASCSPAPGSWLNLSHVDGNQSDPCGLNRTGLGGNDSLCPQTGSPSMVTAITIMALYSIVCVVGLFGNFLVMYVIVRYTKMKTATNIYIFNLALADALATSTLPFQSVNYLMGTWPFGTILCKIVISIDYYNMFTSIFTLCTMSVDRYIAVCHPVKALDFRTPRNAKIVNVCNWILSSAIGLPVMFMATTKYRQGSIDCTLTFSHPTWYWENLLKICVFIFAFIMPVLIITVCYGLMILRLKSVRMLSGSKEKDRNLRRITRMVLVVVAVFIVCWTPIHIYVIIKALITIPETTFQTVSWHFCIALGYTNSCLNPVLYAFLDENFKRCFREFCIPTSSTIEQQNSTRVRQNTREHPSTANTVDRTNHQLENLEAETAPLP
Kappa-type opioid receptor (Homo sapiens), sequence (P41145 whole entry): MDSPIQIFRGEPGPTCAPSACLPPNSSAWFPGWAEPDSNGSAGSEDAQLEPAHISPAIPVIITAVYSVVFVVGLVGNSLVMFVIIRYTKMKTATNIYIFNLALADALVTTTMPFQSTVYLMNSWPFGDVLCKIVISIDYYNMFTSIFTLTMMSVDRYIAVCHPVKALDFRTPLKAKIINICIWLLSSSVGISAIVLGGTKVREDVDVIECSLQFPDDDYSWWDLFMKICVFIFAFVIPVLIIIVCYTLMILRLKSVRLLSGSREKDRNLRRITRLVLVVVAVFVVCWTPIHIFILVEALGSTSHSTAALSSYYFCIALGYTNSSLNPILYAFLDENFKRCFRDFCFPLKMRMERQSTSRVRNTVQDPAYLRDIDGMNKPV

Take `Cc1cc(N)c2ccccc2n1`: the Activity in assay [1] amounted to 95%; in assay [2] it was 71%. Also, the outcome in the assay filed under Rattus norvegicus [3] was Active.

On to `Cc1ccc(C(=O)Nc2cc(C)nc3ccccc23)cc1`, for which the Activity is 62% in assay [1] and 58% in assay [2]. Further, the result in the assay listed under Rattus norvegicus [3], in the assay on Mus musculus [4] and in the assay on Mus musculus [5] was Active.

On to `Cc1cc(NCC(=O)Nc2cc(Cl)ccc2Cl)c2ccccc2n1`, for which the Activity in assay [1] was 66%; in assay [2], 74%. For the same compound, the result in the assay listed under Rattus norvegicus [3] was Active.

As for `Cc1cc(NCC(=O)Nc2ccccc2)c2ccccc2n1`, the Activity in assay [1] stood at 30%; in assay [2] it was 38%. The result in the assay listed under Rattus norvegicus [3] and in the assay with Mus musculus [4] was Active. Further, the outcome in the assay filed under Rattus norvegicus [6] was inactive.

`Cc1ccc(NC(=O)CNc2cc(C)nc3ccccc23)cc1`: the Activity in assay [1] was determined as 47%; in assay [2] it was 90%. The outcome in the assay filed under Rattus norvegicus [3] and with Mus musculus [4] was Active.

As for `C[C@@H](NC(=O)[C@@H](N)Cc1ccc(O)cc1)C(=O)NCC(=O)N(C)[C@@H](Cc1ccccc1)C(=O)NCCO`, in assay [1], the Activity is 76%.

With `Cc1cc(NC(=O)C(Cl)Cl)c2ccccc2n1`, the Activity in assay [1] came out at 106%; in assay [2] it was 77%. For the same compound, in the assay filed under Rattus norvegicus [3], the outcome was Active.

Turning to `Cc1cc(N(CC(=O)NC2CCCCC2)CC(=O)NC2CCCCC2)c2ccccc2n1`, the Activity in assay [1] was 53%; in assay [2], 114%. For the same compound, in the assay listed under Rattus norvegicus [3], the outcome was Active.

For `COc1ccc(NC(=O)CNc2cc(C)nc3ccccc23)cc1`, the Activity was determined as 27% in assay [1] and 44% in assay [2]. In addition, in the assay listed under Rattus norvegicus [3], the result was Active.

For `O=C(CCCl)Nc1ccccc1`, the Activity is 61% in assay [1] and 59% in assay [2]. Also, the outcome in the assay filed under Rattus norvegicus [3] and in the assay on Mus musculus [5] was Active.

Turning to `Cc1cc(NCC(=O)Nc2ccccc2Cl)c2ccccc2n1`, the Activity in assay [1] and in assay [2] was 52% in each case. Also, the result in the assay listed under Rattus norvegicus [3] and in the assay with Mus musculus [4] was Active.

Consider `Cc1ccc(NC(=O)CCNc2cc(C)nc3ccccc23)cc1`, for which the Activity in assay [1] was determined as 23%; in assay [2] it was 56%. For the same compound, the outcome in the assay filed under Rattus norvegicus [3] was Active.
